A selection: hits, their analogues and other compounds. The true share with any hit is near 2.3%.
FN deposition inh – fibronectin deposition inhibition; hit rate 0.086% among 350,000; inhibition, % at 12.6 µM; AH1F fibroblasts, Alexa488-fibronectin deposition fluorescence, overnight;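 active means mean inhibition across replicates of 30% or more, regardless of how many single replicates reach that level; inconclusive means mean under 30% yet at least half of replicates reach 30%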;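 further: positive control wells lacked labelled fibronectin entirely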
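Material: AH1F fibroblasts assembling fluorescent fibronectin matrix; amount: 10000 AH1F cells/well; medium: DMEM, 2% serum; reagent: Alexa488-fibronectin, 24 nM final in well; dosing: single compound dose, delivered by pin transfer; incubation: 1 h adhesion, overnight exposure; detection: fluorescence after three HBSS washes, excitation 485 nm, emission 525 nm; measure: fibronectin deposition inhibition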
TROY NFkB inh – TROY signaling inhibition; hit rate 0.98% among 360,000; Q293 LMP1-TROYcd NF-kB luciferase reporter, 4 h; AID 1347056; inhibition, % at 10 µM;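 active means compounds whose plate-normalised and pattern-corrected inhibition of the luciferase reporter signal at the single screening dose is 50% or more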
EWS-Fli block – blocks EWS/Fli oncoprotein-driven transcription; A673 NR0B1-luciferase reporter, viability-normalised; inhibition, % at 12.6 µM; hit rate 0.67% among 350,000; AID 651661;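 active means mean inhibition of at least 50% after viability correction, with every replicate also passing that limit; inconclusive means mean reaches 50% but only one of two replicates passes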;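 further: firefly luciferase signal divided by Alamar Blue viability fluorescence both relative to DMSO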
TWEAK Fn14 block – TWEAK-Fn14 signaling inhibition. inhibition, % at 10 µM. TWEAK-stimulated Fn14 reporter cells, luciferase luminescence, 8 h. hit rate 2% among 360,000. AID 1159606; in the data active means inhibition above about 50%
XiGFP reactiv – X-chromosome reactivation activator; AID 743238; hit rate 0.055% among 360,000; XiGFP mouse fibroblasts, % GFP-positive cells imaging, 3 d; cells co-treated with 5-aza-dC sensitizer; scaled so ellipticine positive control = 100%; activation, % at 7.58 µM;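 active means mean normalized replicate activation at least 10% and every replicate at or above 10%; inconclusive means only one of the two criteria met; inactive means mean below 10% and not all replicates reach 10%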;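 further: 0% = median of on-plate neutral control wells and 100% = ellipticine 6 µM median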
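Material: XiGFP fibroblasts, SV40-immortalized; Buffer or medium: DMEM containing 5-aza-dC; Compound dosing: single point; Times: 3 days compound exposure.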
LGR2 inh – Drosophila LGR2 receptor signaling inhibition. hit rate 0.35% among 380,000. inhibition, % at 9.99 µM. HEK293 LGR2, CRE-luciferase, bursicon-stimulated, 4 h. AID 720647;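 active means drop in luminescence signal, shown as inhibition above about 50% in the replicate tests, limit read from the data, passing the limit was not always enough; inconclusive means probably only some replicates passing the limit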;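 further: agonist challenge used bursicon conditioned medium at about half maximal strength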
An asterisk follows results filed as active; ? = inconclusive; . = no result given.

SMILES	FN deposition inh	TROY NFkB inh	EWS-Fli block	TWEAK Fn14 block	XiGFP reactiv	LGR2 inh
COc1cccc(/C=C/C(=O)OCC(=O)c2c[nH]c3ccccc23)c1OC	6	34	4	55*	0	.
COCCOC(=O)N1C(=O)[C@@]2(c3cc(C#CCCO)ccc31)[C@H](C(=O)NC[C@H](O)c1ccccc1)[C@H]1C(=O)O[C@H](c3ccccc3)[C@H](c3ccccc3)N1[C@@H]2c1ccc(O)cc1	.	.	-5	.	.	.
CCOC(=O)c1[nH]c2ccccc2c1NC(=O)c1ccc(Br)o1	.	-5	6	66*	.	12
N#Cc1nc(-c2ccco2)oc1NCCc1ccccc1	.	.	.	61*	.	.
Clc1ccccc1/C=N/NC1=Nc2cccc3cccc1c23	-35	38	-50	17	5	-36
O=[N+]([O-])c1ccc(O)c(-c2cc(C(F)(F)F)nc(-c3ccccc3)n2)c1	4	8	37	75*	0	-13
Cc1ccc(N=Cc2ccc[nH]2)c(O)c1	7	76*	.	42	.	.
COc1ccccc1C1=NOC(COc2ccc3c(C)cc(=O)oc3c2)C1 (stereo unspecified)	-18	9	53*	-8	0	.
O=C(CSc1ncnc2[nH]ncc12)Nc1nc(-c2ccc(F)c(F)c2)cs1	8	39	-2	78*	0	?
COc1ccc(-n2ncc3c(N4CCC(C)CC4)ncnc32)cc1	2	69*	48	66*	0	?
COC(=O)C[C@@H]1CC[C@H](NC(=O)Nc2ccc(C(F)(F)F)cc2)[C@H](CO)O1	-2	.	21	.	0	-21
COCC(=O)OC1CCn2c1nc1c2C(=O)C(C)=C(NC(C)=O)C1=O (stereo unspecified)	1	54*	14	101*	0	86*
O=C1C(Nc2ccccc2)=C(N2CCCCC2)C(=O)c2ccccc21	.	-37	.	21	.	.
CN1c2ccc(C#Cc3cccnc3)cc2[C@@H]2[C@@H](CCN2C(=O)CN2CCOCC2)[C@H]1CO	14	.	-8	.	0	-24
Cc1noc(C)c1S(=O)(=O)Nc1ccc2c(c1)C(=O)N([C@@H](C)CO)C[C@H](C)[C@@H](CN(C)Cc1ccccc1)OCCCC[C@H](C)O2	3	.	4	.	0	4
C[C@@H]1CN([C@@H](C)CO)C(=O)c2cc(NC(=O)Nc3ccc4c(c3)OCO4)ccc2O[C@@H](C)CCCCO[C@H]1CN(C)Cc1ccncc1	.	.	-9	.	0	13
C[C@H]1CN([C@@H](C)CO)C(=O)Cc2cc(NC(=O)CCCCCC(=O)Nc3ccccc3N)ccc2O[C@H]1CN(C)CC1CC1	.	.	31	.	0	7
C[C@H](CO)N1C[C@H](C)[C@@H](CN(C)S(C)(=O)=O)Oc2ccc(NS(=O)(=O)c3ccc(Cl)cc3)cc2C1=O	.	.	-6	.	0	-15
C[C@@H]1CN([C@@H](C)CO)C(=O)c2cc(NC(=O)Nc3ccc(F)cc3)ccc2O[C@@H](C)CCCCO[C@@H]1CN(C)S(=O)(=O)c1ccc(Cl)cc1	-2	.	-6	.	0	-1
Cc1ccc(-c2onc(C)c2C)cc1S(=O)(=O)N1CCOc2ccccc21	-1	44	.	64*	0	20
CN(C)CC#Cc1ccc([C@@H]2[C@H]3CN(C(=O)C4CC4)CCCCN3[C@H]2CO)cc1	.	.	1	.	.	.
CCc1ccc2[nH]c(=O)c(CN(CCCN3CCOCC3)C(=O)Nc3ccccc3)cc2c1	.	62*	.	18	.	.
Nc1nonc1-n1nnc(C(=O)N/N=C/c2cccc(Cl)c2)c1-c1cccs1	0	6	.	51*	0	3
CC(C)NC(=O)N(C)C[C@@H]1OCCCC[C@@H](C)Oc2ccc(NC(=O)Nc3ccccc3)cc2C(=O)N([C@@H](C)CO)C[C@H]1C	-7	.	.	.	0	4
C[C@@H]1CN([C@H](C)CO)C(=O)c2cc(-c3ccncc3)cnc2O[C@@H]1CN(C)C(=O)c1ccc(F)cc1	-18	.	-5	.	0	-2
SMILES	FN deposition inh	TROY NFkB inh	EWS-Fli block	TWEAK Fn14 block	XiGFP reactiv	LGR2 inh
Cc1cccc(Nc2nnc(SCC(=O)Nc3cccc(S(=O)(=O)N4CCCCC4)c3)s2)c1	10	12	.	60*	0	-51
COc1ccc(NC(=O)Nc2ccc3c(c2)CC(=O)N([C@H](C)CO)C[C@H](C)[C@H](CN(C)S(=O)(=O)c2ccc(Cl)cc2)O3)cc1	6	.	46	.	0	17
Cc1csc(NC(=O)c2ccccc2C(=O)O)n1	5	6	.	-5	.	.
Oc1ccc(N=Nc2ccccc2C(F)(F)F)c2cccnc12	8	6	3	2	0	46
COc1ccc(/C=C2\CCc3ccccc3C2=O)cc1OC	-2	-45	.	14	.	-29
O=C(NNC(=O)c1cc(-c2ccccc2)nc2ccccc12)Nc1cccc(Cl)c1	.	69*	.	39	.	.
COc1ccc(-c2ccc(C(=O)Nc3cccc(F)c3)c3occc23)c(C)c1	-4	58*	-80	50	0	-114
Cc1ccc(-c2cc3c(N=O)c4ccccc4c-3n[nH]2)cc1	0	88*	80*	103*	0	95*
C[C@]12c3[nH]c4ccc(Cl)cc4c3CCN1C(=O)[C@@H](CC(=O)NCc1ccco1)C[C@@H]2C(=O)N1CCCCC1	34*	8	-104	27	0	5
Oc1c(Br)cc(Br)cc1C=Nc1ccc2c(c1)OCO2	-2	-17	.	0	0	-8
CCOc1cccc(C(=O)NC2=NCCS2)c1	-3	-35	-3	17	0	-44
CC(C)N1C(=O)/C(=C\c2nc3ccccc3c(=O)n2-c2ccccc2)c2ccccc21	3	-8	.	54*	0	?
CC(C)NC(=O)Nc1ccc2c(c1)C(=O)N([C@@H](C)CO)C[C@@H](C)[C@@H](CN(C)Cc1ccccc1)OCCCC[C@@H](C)O2	5	.	17	.	0	-3
Cc1cc(C)n(-c2ccc(C(=O)Nc3ccc(S(=O)(=O)NCc4ccco4)cc3)cc2)n1	-1	38	.	59*	.	.
CN=c1scc(-c2ccc(F)cc2)n1/N=C/c1ccc(O)c(O)c1	-2	76*	50	88*	1	75*
COc1ccc(C(=O)Cn2c(C)nc([N+](=O)[O-])c2Br)cc1	5	16	16	50*	0	20
C[C@H](CO)N1C[C@H](C)[C@H](CN(C)S(C)(=O)=O)Oc2c(NC(=O)NC3CCCCC3)cccc2C1=O	.	.	-1	.	0	-8
C(=N\NC1=Nc2cccc3cccc1c23)/c1ccccn1	14	19	1	63*	1	-91
NC(=S)N/N=C/c1coc2c(ccc3ccccc32)c1=O	.	27	.	51*	0	-54
COc1ccc(NC(=O)Nc2ccc3c(c2)C(=O)N([C@H](C)CO)C[C@@H](C)[C@@H](CN(C)C(=O)Nc2ccc(F)cc2)O3)cc1	.	.	2	.	-1	12
COc1cccc(C=NNc2ccc([N+](=O)[O-])cn2)c1OC	-3	-36	-80	-51	1	-49
O=[N+]([O-])c1c(Nc2cccc(O)c2)cc(Cl)c2nonc12	35*	88*	59*	64*	2	8
